Measured values reported in ChEMBL document CHEMBL3621132, “Discovery of diazepane amide DORAs and 2-SORAs enabled by exploration of isosteric quinazoline replacements” (Bioorg Med Chem Lett, 2015).
Calls of active or inactive are those of the source. No cut-off for these calls is given here.

Columns and labels:
[1] = molecular target: Orexin receptor type 1 (Homo sapiens) (UniProt O43613); assay: Binding affinity to human orexin 1 receptor expressed in CHO cells after 3 hrs by radioligand binding assay
[2] = molecular target: Orexin receptor type 2 (Homo sapiens) (UniProt O43614); assay: Binding affinity to human orexin 2 receptor expressed in CHO cells after 3 hrs by radioligand binding assay
Orexin receptor type 2 = molecular target: T1, Orexin receptor type 2 (Homo sapiens, UniProt O43614); assay: Antagonist activity at human orexin 2 receptor expressed in CHO cells assessed as inhibition of orexin-A-induced intracellular calcium level after 60 mins by FLIPR assay; assay type: functional, cell-based
T1 sequence (O43614 whole entry): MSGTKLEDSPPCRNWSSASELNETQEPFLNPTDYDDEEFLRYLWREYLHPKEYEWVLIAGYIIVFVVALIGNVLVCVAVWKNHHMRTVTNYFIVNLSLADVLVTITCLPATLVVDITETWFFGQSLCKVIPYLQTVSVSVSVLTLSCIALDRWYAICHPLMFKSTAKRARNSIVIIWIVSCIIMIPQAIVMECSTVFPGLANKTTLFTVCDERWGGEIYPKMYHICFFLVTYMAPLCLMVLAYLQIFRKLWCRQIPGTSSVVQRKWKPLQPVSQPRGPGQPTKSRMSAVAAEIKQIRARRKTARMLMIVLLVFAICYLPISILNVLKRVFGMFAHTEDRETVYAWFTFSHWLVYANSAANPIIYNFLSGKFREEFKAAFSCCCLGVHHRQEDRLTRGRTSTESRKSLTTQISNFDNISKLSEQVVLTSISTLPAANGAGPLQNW

[3] = Clearance in dog at 0.125 mg/kg, iv; assay type: ADME, organism-based, Canis lupus familiaris; settings: in vivo
In short: (§1)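 Intravenous PK in rat (2 mg/kg) and dog (0.125 or 0.5 mg/kg), vehicle 100% DMSO, n = 2. Clearance, Vdss and half-life were determined.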

[4] = molecular target: Orexin receptor type 2 (Homo sapiens) (UniProt O43614); assay: Antagonist activity at human orexin 2 receptor expressed in CHO cells assessed as inhibition of orexin-A-induced intracellular calcium level after 60 mins by FLIPR assay; settings: 1 h
[5] = Cmax in rat at 10 mg/kg, po; assay type: ADME, organism-based; set-up: dose 10 mg/kg, route oral; settings: in vivo
In short: (§2)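 Rats were dosed orally at 10 mg/kg in 100% PEG200 (n = 2), as the free base or the hydrochloride salt. AUC, Tmax, Cmax and bioavailability (F) were derived from plasma levels.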

[6] = AUC in rat at 10 mg/kg, po; assay type: ADME, organism-based; settings: in vivo
[7] = Tmax in rat at 10 mg/kg, po; assay type: ADME, organism-based; settings: in vivo
In short: as §2

[8] = AUC in dog at 3 mg/kg, po; assay type: ADME, organism-based, Canis lupus familiaris; settings: in vivo
[9] = Cmax in satellite rat sleep model at 30 mg/kg, po; assay type: ADME, organism-based; set-up: dose 30 mg/kg, route oral; settings: in vivo
In short: (§3)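 Satellite rats from the sleep study were given 30 mg/kg orally as the free base in 20% Vitamin E TPGS in water (n = 3). Plasma AUC, Cmax and Tmax were measured over the sleep experiment.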

Rattus norvegicus [10] = assay: Anti-insomnia activity in rat sleep model assessed as increase in REM sleep at 30 mg/kg, po up to 2 hrs; assay type: functional, organism-based
[11] = Half life in rat at 2 mg/kg, iv; assay type: ADME, organism-based; settings: in vivo
In short: as §1

[12] = Volume of distribution at steady state in dog at 0.125 mg/kg, iv; assay type: ADME, organism-based, Canis lupus familiaris; settings: in vivo, read-out: Vdss
In short: as §1

[13] = Clearance in rat at 2 mg/kg, iv; assay type: ADME, organism-based; settings: in vivo
In short: as §1

[14] = Oral bioavailability in satellite rat sleep model at 30 mg/kg; assay type: ADME, organism-based; settings: in vivo
In short: as §3

[15] = Half life in dog at 0.125 mg/kg, iv; assay type: ADME, organism-based, Canis lupus familiaris; settings: in vivo
In short: as §1

[16] = Plasma protein binding in human; assay type: ADME, cell-free; settings: read-out: PPB (converted)
[17] = Plasma protein binding in dog; assay type: ADME, cell-free, Canis lupus familiaris; settings: read-out: PPB (converted)
[18] = AUC in satellite rat sleep model at 30 mg/kg, po; assay type: ADME, organism-based; settings: in vivo
In short: as §3

[19] = Tmax in dog at 3 mg/kg, po; assay type: ADME, organism-based, Canis lupus familiaris; settings: in vivo
In short: (§4)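 Oral dosing in dogs at 3 mg/kg as the free base in 20% Vitamin E TPGS in water (n = 2). AUC, Tmax, Cmax and oral bioavailability were determined from plasma.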

[20] = Volume of distribution at steady state in rat at 2 mg/kg, iv; assay type: ADME, organism-based; settings: in vivo, read-out: Vdss
In short: as §1

[21] = Cmax in dog at 3 mg/kg, po; assay type: ADME, organism-based, Canis lupus familiaris; set-up: dose 3 mg/kg, route oral; settings: in vivo
In short: as §4

Rattus norvegicus [22] = assay: Anti-insomnia activity in rat sleep model assessed as increase in slow wave at 30 mg/kg, po up to 2 hrs; assay type: functional, organism-based
[23] = Plasma protein binding in rat; assay type: ADME, cell-free; settings: read-out: PPB (converted)
[24] = Tmax in satellite rat sleep model at 30 mg/kg, po; assay type: ADME, organism-based; settings: in vivo
In short: as §3

[25] = Oral bioavailability in rat at 10 mg/kg; assay type: ADME, organism-based; settings: in vivo
In short: as §2

Rattus norvegicus [26] = assay: Anti-insomnia activity in rat sleep model assessed as reduction of active wake at 30 mg/kg, po up to 2 hrs; assay type: functional, organism-based
[27] = Oral bioavailability in dog at 3 mg/kg; assay type: ADME, organism-based, Canis lupus familiaris; settings: in vivo
In short: as §4

[28] = Apparent permeability of the compound assessed […] by cell based assay; assay type: physicochemical
Rattus norvegicus [29] = species: Rattus norvegicus; assay: Ex vivo receptor occupancy at human OX2R expressed in transgenic rat at plasma concentration of 1 uM; assay type: functional
[30] = Lipophilicity, log D of the compound by HPLC analysis; assay type: physicochemical
Liver microsome [31] = assay: Bioactivation of compound in human liver microsomes assessed as AUC of GSH-adduct formation at 10 uM after 60 mins by HRMS analysis relative to labetalol; settings: 1 h
Liver microsome [32] = assay: Bioactivation of compound in rat liver microsomes assessed as AUC of GSH-adduct formation at 10 uM after 60 mins by HRMS analysis relative to labetalol; settings: 1 h

C[C@@H]1CCN(c2nc(Cl)ncc2Cl)CCN1C(=O)c1ccccc1-n1nccn1
Ki [1]: 850 nM | Ki [2]: 1.1 nM | IC50 (Orexin receptor type 2): 25 nM

Cc1ccc(-n2nccn2)c(C(=O)N2CCN(c3ncc(Cl)c(C)n3)CC[C@H]2C)c1
clearance [3]: 9 mL/min/kg | Ki [1]: 6.1 nM | IC50 [4]: 20 nM | IC50 (Orexin receptor type 2): 20 nM

Cc1ccc(-n2nccn2)c(C(=O)N2CCN(c3ncc(C(F)(F)F)c(C)n3)CC[C@H]2C)c1
clearance [3]: 10 mL/min/kg | Ki [1]: 1.6 nM | Ki [2]: 0.5 nM | IC50 (Orexin receptor type 2): 85 nM

COc1nc(N2CC[C@@H](C)N(C(=O)c3cc(C)ccc3-n3nccn3)CC2)ncc1C(F)(F)F
Cmax [5]: 200 nM | clearance [3]: 3 mL/min/kg | AUC [6]: 0.6 µM·h | Tmax [7]: 3 h | AUC [8]: 9.9 µM·h | Cmax [9]: 2500 nM | Activity (Rattus norvegicus [10]): Active | half-life [11]: 1.1 h | Vd [12]: 0.4 L/kg | clearance [13]: 37 mL/min/kg | bioavailability [14]: 19% | half-life [15]: 2.4 h | fraction unbound [16]: 0.04 | fraction unbound [17]: 0.005 | AUC [18]: 5.5 µM·h | Tmax [19]: 0.6 h | Vd [20]: 2.5 L/kg | Ki [1]: 1.5 nM | Cmax [21]: 2300 nM | Activity (Rattus norvegicus [22]): Active | fraction unbound [23]: 0.05 | Tmax [24]: 0.8 h | bioavailability [25]: 8% | Activity (Rattus norvegicus [26]): Active | bioavailability [27]: 23% | Papp [28]: 28 ×10⁻⁶ cm/s | IC50 [4]: 27 nM | Activity (Rattus norvegicus [29]): 83% | logD [30]: 3.4 | IC50 (Orexin receptor type 2): 27 nM

Cc1ccc(-n2nccn2)c(C(=O)N2CCN(c3ncc(C)c(Cl)n3)CC[C@H]2C)c1
clearance [3]: 8 mL/min/kg | Ki [1]: 3.9 nM | Ki [2]: 0.4 nM | IC50 [4]: 28 nM | IC50 (Orexin receptor type 2): 28 nM

COc1nc(N2CC[C@@H](C)N(C(=O)c3cc(C)ccc3-n3nccn3)CC2)ncc1C
Ki [1]: 14 nM | Ki [2]: 0.6 nM | IC50 [4]: 31 nM | IC50 (Orexin receptor type 2): 31 nM

Cc1ncc(C(F)(F)F)c(N2CC[C@@H](C)N(C(=O)c3ccccc3-n3nccn3)CC2)n1
Ki [1]: 4200 nM | Ki [2]: 31 nM | IC50 [4]: 88 nM | IC50 (Orexin receptor type 2): 88 nM

Cc1nc(N2CC[C@@H](C)N(C(=O)c3ccccc3-n3nccn3)CC2)ncc1C(F)(F)F
clearance [3]: 5 mL/min/kg | Ki [1]: 11 nM | IC50 [4]: 19 nM | IC50 (Orexin receptor type 2): 19 nM

Cc1ccc(-n2nccn2)c(C(=O)N2CCN(c3nc4cc(Cl)ccc4o3)CC[C@H]2C)c1 [SUVOREXANT]
Activity (Liver microsome [31]): > 95% | Activity (Liver microsome [32]): > 95%
